Reference: the RNAGym collection of RNA variant scans (doi:10.1126/science.aae0568)
This sample holds only a part of the variants without activity.

B1: tRNA (parent)
chain: GUUCCGUUGGCGUAAUGGUAACGCGUCUCCCUCCUAAGGAGAAGACUGCGGGUUCGAGUCCCGUACGGAACG

Variants of: B1
Assay: yeast fitness relative to wild type (ratio to wild type); higher = fitter; tRNA-Arg(CCU), competitive growth, 37 C, YPD
In short: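 The tRNA-Arg(CCU) gene variants were made by chemical synthesis with a 3% per-site mutation rate at 69 sites and inserted at the native genomic locus of Saccharomyces cerevisiae. After pooling, the strains were competed in YPD at 37°C for 24 hours in six parallel replicates. Gene amplicons from the start population and each end population were read by 100-nucleotide paired-end sequencing, and Darwinian fitness relative to wild type was taken from genotype frequency changes. Genotypes needed ≥ 100 starting reads, and estimates < 0.5 were set to 0.5.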
For GUUCCGUUGGCGUAAUGGUAACGCGUCUCCCUCCUAAGGGGAAGACUGCGGGUUCGAGUCCCGUACGCAACG, the yeast fitness was 0.709.
Work on GUUCCGUUGGCGUAAUGGUAAAGCGUCUCCCUCCUAAGGAGAAGCCCGCGGGUGCGAGUCCCGUACGGAACG yielded a yeast fitness of no more than 0.5.
Variant GAUCCGUUGGCGUAAUGGUAACGCGUCUCCCUCCUAAGGAGAAGACUACGGGUUCGUGUCCCGUUAGGAACG has a yeast fitness of no more than 0.5.
For GUUCCGUUGGCGUAAUGGUAACGCGUCUCCUUCCUAAGGAGAAGACUGCGGGUUCGAGUCCCCUACGGAACG, the yeast fitness was 0.766.
With GUUCCGUUGGCGUAAUGGUAACGCGUCUCCCUCCUAAGGAGAAGACUGCGGGUUCGAGUCCCGGACGGAUCG the yeast fitness was 0.787.
GUUCCGUUGGCGUCAUGGUAACGCGUCUCCCUGCUAAGGAGAAAACUGAGGGUUAGAGUCCCGUACGGAACG gave a yeast fitness of no more than 0.5.
With GUUCCGUUGGCGUAAUGAUAACGCGUCUCCCUCCUAAGGAGAAGACUGCGCGUUCGAGUCCCGUGCGGAACG the yeast fitness was no more than 0.5.
Work on GUUCCGUUGGCGUAAUGGUUACGCGUCUCCCUCCUAAGGAGUAGACUGCGGGUUCGAGUCCCGUACACAACG yielded a yeast fitness of no more than 0.5.
For GUUCCGCUGGCGUGAUGGGAACGCGUCUGCCUCCUAAGGAGAAGACUGAGGCUUCGAGUCCCGUACGGAACG, the yeast fitness was no more than 0.5.
GUUGCGUUGGCGUAAAGGUAACGCGUCUCCCUCCUAAGGAGACGACUGCGGGUUCGAGUCCCGUACGGAACG showed a yeast fitness of no more than 0.5.
GUUCCGUUGGCGUAAUGGUAACGAGUCUCCAUCCUAAGGAGAAGACUGCGGGUUCGAGUCCCGUACGGAACG gave a yeast fitness of 0.603.
Work on GUUCCGUUGGCGUAAUGGUAGCACGUGUCCCUCCUAUGGAGAAAACUGUGGGUUCGAGUCCCCUACGGAACG yielded a yeast fitness of no more than 0.5.
With GUUCCGUUGGCGUAAUGGUAACGAGUCCCCCUCCUAAGGAGAAGACUGCGGGUUCGAGUCACGUACGGAACG the yeast fitness was no more than 0.5.
For GUUCCGAUGGCGUAAUGGUUACGCGUCUCCCUCCUAAGGAGAAGACUGCGGGUUCGAGUCCCGUACGGAACG, the yeast fitness was 0.776.
Variant GUUCCGUUGGAGUAAUGGUAACGCGUCUCCCUCCUGAGGAGACGACUGCGGGUUCGAGUCCCGUACGGUACG has a yeast fitness of no more than 0.5.
GUUCCGUGGGCGUAAUGGUAACGCGUCUCCCUCCUAAGGAGAAGACUGCGGAUUCGAGUCCCGUACCGAACG showed a yeast fitness of 0.521.
GUUCCGUUGGCGUAAUGGUAACGCGUCUCCCCCCUACGGAGAAGACUGCGGGUUCGAGUCCCGUACGGAACG showed a yeast fitness of 0.771.
GUUACGUUGGCGUAAUGGUAACGCGGCUCCCUCCUAAGGAGAACACUGCGGGUUCCAAUCCCGUACGCAACG gave a yeast fitness of no more than 0.5.
With GUUCCGUUGGCGUAAUGGUAACGCGACUCCCUCCUAAGGAGAAGACUGCGGCUUCGAGUCCCGUACGGAACG the yeast fitness was 0.645.
GUUCCGUUGGCGUCAUGGUAACGCGUCUCCCUCCUAAGGAGAAGACUGCGGGUUCGAGUCCCGUACGGGACG gave a yeast fitness of 0.692.
GUUCCGUUGGCGUAAUGGUAACGCGGCUCCCUCCUAAGCAGAAGGCUGCGGGUUCGCGUCGCGUACGGAACG gave a yeast fitness of 0.592.
In the case of GUUCCGUUGGCGUAAUGGUAACGCGUCUCCCUCCUAGGGAGAAGACUGCGGGUUCGUGUCCCGUACGGAACG, the yeast fitness is reported as 0.55.
Work on GUUCCGUUGGCGUGAUGGUAACGCGUCUCCCUCCUAAGGAGAAGACUGCGGGUCCGAGUCCCGUACGGAACG yielded a yeast fitness of 0.633.
Variant GUUCCGUUGGCGUAAUGGUAACGCGUUUCCCUCCUAAGGAGAAGAGUGCGGGUUCGAGUCCCGUACGGCACG has a yeast fitness of 0.757.
With GUUCCGAUGGCGUAAUGGUAUCGCGUCUCCCUCCUAAGGAGAAGCCUGCGGGUUCGAGUCCCGUACGGAACG the yeast fitness was no more than 0.5.
For GUUCCGGUGGCAUAAUGGUAACGCAUCUCCCUGCUAAGGAGAAGACUGCGGGUUCGAGUCCUGUACGGAACG, the yeast fitness was no more than 0.5.
Work on GUUCCGUUGGCGUAAUGGUAACGCAUCUCCCUCCUAAGGCGAAGACUGCGGGUUCGAGUCCCGUACGGAACG yielded a yeast fitness of 0.839.
Variant GUUCCGUUGGCGUAAUGGUUACGCGUCUCCCACCUAAGGAGAAGACUGCGGGUUCGAGUCCCGUACCGAACG has a yeast fitness of 0.543.
Variant GUUCCGUUGGCGUAAUGGUAAGGCGUCUCCCUCGUAAGGAGAAGACUGCGGGUUCGAGUCCCGUACGGACCG has a yeast fitness of 0.608.
GUUCCGUUCGCGUACUGGUAACGCGUCUCCCUCGUAAGGAGAAGACUGCGGGUUCGAGUCCCGUACGGAACG showed a yeast fitness of no more than 0.5.
GUACCGUUGGCGUAAUGGAAACGCGUCUCCCUCCUAAGGAGAAGACUGCGGGUUCGACUCCCGUACGGAACG gave a yeast fitness of 0.675.
Work on GUUCCGUUGGCGUAAUGGUAACGCGUCUCCAUCCUAAGAAGAAGACAGCGGGUUCGAGUCCCGUACGCAACG yielded a yeast fitness of no more than 0.5.
Work on GUUCCGUUGGCGGAAUGGUAUGGCGCCUCCCUCCAAAGGAGAAGACUGCGGGUUCGAGUCCCGUGCGGACCG yielded a yeast fitness of no more than 0.5.
For GUUCCGUUGGCGUAAUGGUAACGCGUCUCCCUCUUAAGGAGAAGACUGCGGCUUCGAGUCCCGUACGGAUCG, the yeast fitness was no more than 0.5.
For GUUCCAUUGGCGAGAUGGUAACGCGUCUCCCUCCUAAGGAGUAGACUCCGGGUUCGAGUCCCGUACCGAACG, the yeast fitness was no more than 0.5.
For GUUCCGUUGGCGUAAUGGUAACGCGUCUCGCUCCUAAGGAGAAGAAGGAGGAUUCGACUCUCGGGCGGAACG, the yeast fitness was no more than 0.5.
With GUUCCGGUGGCGUGAUGGUAAUGCGUCUCCCUCCUAAAGAGAAGACUGCGGGUUAGAGUCCCGUACGGAACG the yeast fitness was 0.555.
Work on GUUCCGAUGGCGUAAUGGUAACGCGUCUCCCUCGUAAGAAGAAGACUGCGGGUUCGAGUCCCGUACGGAACG yielded a yeast fitness of no more than 0.5.
